# L major viab: inhibitors of Leishmania major promastigote growth. Leishmania major promastigotes, resazurin fluorescence viability. inhibition, % at 10 µM. actives 9% (n = 200,000). AID 1063;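 also: promastigotes grown with compound for 44 hours at 28 °C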
# DTT redox prof: compounds producing H2O2 with reducing agent – biochemical, NIH compound library profiling, artefact control for MLSCN library redox annotation, primary screen. actives 0.03% (n = 200,000). DTT-dependent redox cycling H2O2, phenol red/HRP absorbance; 100% = 100 µM peroxide control, 0% = buffer. activation, % at 10 µM. AID 878;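 active = activation of at least 50% relative to the plate's high and low controls in the primary single-dose screen; inactive = activation below 50%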;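 also: compound incubated with DTT at 0.8 mM final as the reducing agent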
# G6PDH CS: counter-screen for G6PDH assay hits: L. mesenteroides G6PDH inhibition; Purified L. mesenteroides G6PDH, diaphorase/resazurin coupled fluorescence, 45 min; inhibition, % at 5 µM; actives 0.12% (n = 200,000)
# Diaph act CS: diaphorase activation or chemical reduction counter-screen; Diaphorase/resazurin coupled assay, resorufin fluorescence, 16 min; stronger effect = higher value; 1 = vehicle wells, 0 = NADH-free wells; AID 1229; actives 0.005% (n = 190,000); activation factor at 20 µM;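 active = diaphorase activity raised at least twofold by the compound at 20 µM; inactive = activation factor below 2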
#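 Assay system: Purified diaphorase enzyme from Clostridium kluyveri | Amount: Enzyme 0.07 U/mL final | Dosing: Compound 20 µM once, DMSO 1% | Timing: 16 min reaction at room temperature | Detection: Fluorescence, excitation 544 nm and emission 590 nm | Evaluation: Higher resorufin formation from activation or reduction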
# Diaph inh CS: inhibits diaphorase or chemically oxidizes, flagging diaphorase assay artifacts. diaphorase resazurin-to-resorufin fluorescence, NADH, 16 min; bacterial (C. kluyveri) enzyme, not human. inhibition, % at 20 µM. actives 0.69% (n = 190,000). AID 1217;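 active = primary screen inhibition at 20 µM above a set limit, cut at about 50% in these data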;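 also: plate controls were DMSO with full reaction for no effect and wells lacking NADH for full effect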
#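 Test system: diaphorase enzyme from Clostridium kluyveri; amount: diaphorase at 0.14 U/mL in enzyme working solution; detection: fluorescence of resorufin formed from resazurin, Ex 544/Em 590 nm; times: reaction incubation of 16 min at room temperature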
# PfG6PD inh: PfG6PD (Plasmodium falciparum) enzyme inhibition; actives 0.78% (n = 350,000); PfGluPho enzyme, NADPH resazurin-diaphorase fluorescence; AID 504690; inhibition, % at 20 µM;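 active = inhibition reaching at least a set limit at 20 µM in the primary screen, cut at about 59% in these data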;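 also: 0% = DMSO wells with substrate and 100% = DMSO wells lacking glucose-6-phosphate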
# The depositor's hits bear a star; . = no result shown. This excerpt belongs to a sample that is enriched for hits. Rule as the data show it, unless noted: active = inhibition above about 50%; inactive = the rest.
SMILES,L major viab,DTT redox prof,G6PDH CS,Diaph act CS,Diaph inh CS,PfG6PD inh
CCCC(=O)N1CCN(c2ccc(NC(=O)c3cc4ccccc4o3)cc2Cl)CC1,60.1*,1.5,-32.5,1,-1.7,98.0*
CN(CCCNC(=O)CCC(=O)N1CCOc2ccc(Cl)cc21)Cc1ccccc1,.,.,.,.,.,27.1
COc1ccc(C2C=C(c3ccc(C)c(C)c3)Nc3ncnn32)c(OC)c1OC (centres undefined),79.9*,-0.7,-2.4,0.8,15.1,-7.2
CCOC(=O)c1cnc2cc(-c3ccc(Br)cc3)nn2c1C,.,.,.,.,.,-2.1
Cc1[nH]c2ccccc2c1/C=N/Nc1ccc([N+](=O)[O-])cc1S(=O)(=O)Nc1ccc(Cl)cc1,94.8*,2.4,-1.6,0.7,29.4,-7.5
CCOc1cccc2sc(N(CCCN(C)C)C(=O)c3ccc(S(=O)(=O)N(C)c4ccccc4)cc3)nc12,88.3*,0.1,1.9,1.1,-5.1,4.3
COc1ccc(N2C(=O)C(F)(F)C2c2ccc(C)cc2)cc1OC (centres undefined),-0.2,-0.5,1.8,0.9,12.7,-31.1
COc1ccc(CCn2c(-c3ccco3)nc3nc4ccccc4nc32)cc1,18.4,-1.6,-27.9,1,2.6,16.0
O=C(Nc1nc2ccc(SC(F)F)cc2s1)c1ccc(NS(=O)(=O)c2ccc(F)c(F)c2)cc1,68.7*,-0.3,15.6,0.8,21.7,-17.6
CC(=O)c1sc(N/N=C2\CC3CC2C(C)C3(C)C)nc1C (centres undefined),91.3*,0.6,8.5,0.7,25.1,16.9
COc1ccc(S(=O)(=O)NCC2CCCN(Cc3ccccc3C)C2)cc1 (centres undefined),98.8*,-0.3,15.4,0.8,24.6,4.5
CC(=O)Nc1ccc(NC(=O)CNC(=O)c2cccc(C)c2)cc1,.,.,.,.,.,-7.8
COc1ccc(C(=O)Nc2nc(-c3ccc([N+](=O)[O-])cc3)c(-c3ccccc3)s2)cc1,68.3*,2.5,.,.,.,3.5
C/C(=N\NC(=O)c1ccccc1O)C1C(=O)c2ccccc2C1=O,11.6,0.2,8.9,0.7,26.0,-11.6
O=C(C1CCCO1)N1CCN(C(=S)Nc2ccccc2)CC1 (centres undefined),53.2*,0.0,5.5,0.9,10.5,-1.1
Cc1c(C(=O)N2CCCCC2)c(S(=O)(=O)NCCc2ccc(S(N)(=O)=O)cc2)c(C)n1C,.,.,.,.,.,0.0
COc1ccc(-c2csc3nc[nH]c(=O)c23)cc1OC,.,.,.,.,.,-11.4
CCn1c(=S)sc2c(=O)[nH]c(SCC(=O)Nc3cc(OC)ccc3OC)nc21,.,.,.,.,.,3.6
Cc1cc(C)c(S(=O)(=O)Nc2ccnc(-c3cccnc3)n2)c(C)c1,-10.1,-1.5,-4.6,1.1,-12.1,21.9
Cc1ccccc1OCC(=O)Nc1nc(-c2ccncc2)cs1,.,.,.,.,.,22.0
Cc1ccc(OCC(=O)N/N=C/c2ccc([N+](=O)[O-])o2)cc1,100.0*,-3.5,-30.2,0.9,7.3,20.2
COc1ccc(-n2c(C)cc(-c3cn4cccc(C)c4n3)c2C)cc1,63.0*,-1.3,6.2,1,0.0,1.9
O=[N+]([O-])c1ccc(Nc2c3ccccc3nc3ccccc23)cc1,56.7*,-0.8,3.1,0.9,9.4,-0.9
CCNC(=S)NNC(=O)c1ccccn1,-0.1,-0.7,-2.6,0.7,31.5,-19.1
Cc1nonc1OCCCNc1ccc([N+](=O)[O-])cc1Cl,-6.2,0.3,3.0,0.8,17.9,13.2
SMILES,L major viab,DTT redox prof,G6PDH CS,Diaph act CS,Diaph inh CS,PfG6PD inh
CC1CCCN(C(=O)C2CCN(C(=O)Nc3ccccc3)CC2)C1 (centres undefined),.,.,.,.,.,1.8
CCOC(=O)C1CCCN(CCC(C)c2ccccc2)C1 (centres undefined),77.8*,0.7,4.7,0.9,10.5,0.3
COc1ccc(S(=O)(=O)Nc2ccc(C(N)=O)cc2)cc1C(=O)N1CCCCCC1,.,.,.,.,.,7.5
COc1ccccc1CNC(=O)Nc1cccs1,-2.7,-3.1,7.0,0.9,13.5,50.7
CC(C)(C)N=C1C([N+](=O)[O-])=CC=C2C1=NC1(CCCCC1)N2O,17.3,-0.3,38.6,0.2,76.5*,25.3
O=C1C=C(Nc2ccccc2)c2ccccc2C1=O,99.9*,4.2,48.0,0.8,21.7,11.8
CN1CCN(S(=O)(=O)c2cccc(C(=O)N3CCN(c4ccccc4F)CC3)c2)CC1,.,.,.,.,.,3.1
Cc1cc(OCC(=O)NCCCN2CCOCC2)cc(C)c1Cl,71.0*,-0.7,.,.,.,13.0
O=C(c1cc(-c2ccccn2)nc2c(Cl)cccc12)N1CCN(S(=O)(=O)c2ccccc2)CC1,80.7*,-0.2,3.6,0.8,19.3,-0.6
O=C(Nc1ccccc1)N1CCC(C(=O)N2CCCC(C(F)(F)F)C2)CC1 (centres undefined),.,.,.,.,.,-5.8
Cc1cc(C)cc(CC(Cc2nc3ccccc3[nH]2)c2nc3ccccc3[nH]2)c1 (centres undefined),91.2*,1.3,-30.3,0.9,10.9,28.6
CC(C)(C)c1ccccc1OCCOCCNCc1ccccc1,96.5*,-0.7,10.8,0.9,9.6,10.1
O=C(Nc1ccc(Cl)cc1)Nc1ccc(Br)cn1,.,.,.,.,.,4.9
CC1C(=O)N(c2ccc(S(=O)(=O)N(C)C)cc2)C1(/C=C/c1ccccc1)C(=O)NC1CCCC1 (centres undefined),54.4*,-0.2,16.0,1,4.5,20.9
CCOc1ccc(CCNC(=O)COC(=O)c2ccc[nH]c2=O)cc1OCC,.,.,.,.,.,3.5
O=C(Cc1ccccc1)NCC(=O)OCC(=O)c1ccccc1Cl,92.8*,-0.7,7.9,1,0.2,-1.9
CCOc1ccccc1C(=O)N1CCN(C(c2ccccc2)c2ccccc2)CC1,95.3*,0.6,5.6,0.8,16.6,1.4
Cc1ccc(Cl)c(OCCN2CCCC(C)C2)c1 (centres undefined),91.0*,-0.5,1.8,1,2.1,-4.0
COc1ccccc1CN1C[C@@H]2C[C@@H](c3ccc(C)cc3)N3CCC[C@@]23C1=O,-0.6,-0.7,-0.1,1,2.9,-10.2
Cc1ccc(Nc2nc(N)nc(CN3CCC(C)CC3)n2)c(C)c1,61.8*,2.9,.,.,.,1.3
Nc1[nH]n2c(=O)c3c(nc2c1N=Nc1ccccc1)CCCC3,90.9*,-7.1,8.5,0.8,17.6,18.6
COc1ccc(Br)cc1CN(C)C(C)C(=O)Nc1cc([N+](=O)[O-])ccc1OC (centres undefined),1.5,1.6,-23.1,0.8,15.2,10.0
Cc1cc(NC(=O)c2ccccc2)sc1C,-1.6,0.0,-1.0,1,1.3,42.1
O=C(COc1ccccc1)N/N=C/c1ccc([N+](=O)[O-])o1,100.3*,-0.1,-13.2,0.8,23.0,14.1
OC(CNCCc1ccc(C(F)(F)F)cc1)COc1cccc2ccccc12 (centres undefined),96.9*,0.3,8.7,1,-4.3,31.1
